Results of several laboratories.
Protocols differ between the studies behind these lines.
Observed: cell growth or viability

SMILES	cell line	technique	concentration	time	notes	endpoint	result
CC(C)[C@H](N)C(=O)N1CCC[C@H]1B(O)O	HEK-293T	ATP luminescence	60 µM	5 days		viability	97%
CCOC(=O)CCc1ccccc1OP(=O)(OC[C@H]1O[C@@H](n2cnc3c(N)nc(N)nc32)[C@](C)(O)[C@@H]1O)Oc1ccccc1CCC(=O)OCC	Huh-7				replicon	CC50	> 10 µM
CCC/C=C/C=C/C(=O)O[C@H]1/C(=C/C(=O)OC)C[C@H]2C[C@H]([C@@H](C)O)OC(=O)C[C@H](O)C[C@@H]3C[C@H](OC(C)=O)C(C)(C)[C@](O)(C[C@@H]4C/C(=C/C(=O)OC)C[C@H](/C=C/C(C)(C)[C@]1(O)O2)O4)O3	BGM	MTS		5 days		CC50	~100 µM
COC(=O)[C@@H]1[C@@H](c2ccccc2)[C@]2(c3ccc(OC)cc3)Oc3cc(OC)cc(OC)c3[C@@]23N=C(C)N[C@@]13O	HepG2	MTT		24 h		CC50	0.0658 µM
CC(C)(CO)C(=O)SCCOP(=O)(NCc1ccccc1)OC[C@H]1O[C@@H](n2cnc3c(=O)[nH]c(N)nc32)[C@](C)(O)[C@@H]1O (mixture of isomers)	Huh-7				replicon	CC50	> 10 µM
O=c1c(O[C@@H]2O[C@H](CO)[C@@H](O)[C@H](O)[C@H]2O)c(-c2ccc(O)cc2)oc2cc(O)cc(O)c12	HepG2	WST-1				IC50	37.8 µM
CC(C)(C)C(O)C(Oc1ccc(-c2ccccc2)cc1)n1cncn1 (centres unmarked)	Huh-7	MTT		24 h		CC50	> 400 µM
CCCCCCCCCCOc1cc2c(O)c(C(=O)OCC)cnc2cc1OCC	Huh-7			72 h		IC50	> 100 µM
